How the values were obtained:
Assay type in all cases: functional
[1] = tested on: Mycolicibacterium diernhoferi; test: Antimycobacterial activity against Mycobacterium diernhoferi
Summary of the method: (§1)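 Broth microdilution MIC. Purified compound given as serial 2-fold dilutions in Mueller-Hinton broth in 96-well plates. Inoculum made by scraping colonies from EBS agar plates (EBS: casein peptone 0.5%, glucose 0.5%, meat/yeast extract 0.1% each, 50 mM HEPES, pH 7.0) into EBS medium, then added to 5 × 10^5 CFU/mL. MIC taken as lowest concentration inhibiting 99% of inoculum.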

[2] = tested on: Mycolicibacterium phlei; test: Antimycobacterial activity against Mycobacterium phlei; summary of the method: as §1
[3] = tested on: Mycolicibacterium smegmatis; test: Antimycobacterial activity against Mycobacterium smegmatis; summary of the method: as §1

Measured: MIC

CCCCCCC/C=C\CCCCCCC(=O)N[C@H](C(=O)O[C@H]1O[C@H](CO)[C@@H](O)[C@H](O)[C@H]1NC(=O)CCC)C(C)C
180 µM: all assays above

CCCCCC/C=C\C[C@@H]1CC(=O)N[C@@H](CO)C(=O)O[C@H](CCCCCCC)CC(=O)N[C@@H](CO)C(=O)O1 [SERRATAMOLIDE B]
180 µM: all assays above

CCCCCCCCCCCCCCC(=O)N[C@H](C(=O)O[C@H]1O[C@H](CO)[C@@H](O)[C@H](O)[C@H]1NC(=O)CCC)C(C)C
180 µM: all assays above

CCCCCCCC[C@@H]1CC(=O)N[C@@H](CO)C(=O)O[C@H](CCCCCCC)CC(=O)N[C@@H](CO)C(=O)O1 [SERRATAMOLIDE D]
180 µM: all assays above

CCCCCCC[C@@H]1CC(=O)N[C@@H](CO)C(=O)O[C@H](CCCCCC)CC(=O)N[C@@H](CO)C(=O)O1 [SERRATAMOLIDE F]
180 µM: all assays above

CCCCCCC[C@@H]1CC(=O)N[C@@H](CO)C(=O)O[C@H](CCCCCCC)CC(=O)N[C@@H](CO)C(=O)O1 [SERRATAMOLIDE A]
180 µM: all assays above

CCCCCCCCCCCCCC(=O)N[C@H](C(=O)O[C@H]1O[C@H](CO)[C@@H](O)[C@H](O)[C@H]1NC(=O)CCC)C(C)C
180 µM: all assays above

CCCCCCC[C@@H]1CC(=O)N[C@@H](CO)C(=O)O[C@H](CCCCC)CC(=O)N[C@@H](CO)C(=O)O1 [SERRATAMOLIDE E]
180 µM: all assays above

CCCCCCCCC[C@@H]1CC(=O)N[C@@H](CO)C(=O)O[C@H](CCCCCCC)CC(=O)N[C@@H](CO)C(=O)O1 [SERRATAMOLIDE C]
180 µM: all assays above

Source: ChEMBL document CHEMBL1149852, “Antimycobacterial serratamolides and diacyl peptoglucosamine derivatives from Serratia sp” (2008)
